Data reported in ChEMBL document CHEMBL1151811, “Isolation, structure elucidation, and biological activity of virgineone from Lachnum Wirgineum using the genome-wide Candida albicans fitness test” (2009).
In brackets after ≈: the same amount, converted by molar mass. Activity calls are given as the source filed them. The calls are words filed in the database; no cut-off is given here.

Experiments:
Clavispora lusitaniae = assay: Antifungal activity against Candida lusitaniae MY1396 after 20 hrs; format: functional; conditions: MY1396, 20 h
Outline: (§1)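 Broth MIC with cells seeded at 10⁵ cfu/mL and exposed to 2-fold serial compound dilutions in growth medium, 37 °C for 20 h. MIC taken as the minimum inhibitory concentration.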

Pichia kudriavzevii = assay: Antifungal activity against Candida krusei ATCC 6258 after 20 hrs; format: functional; conditions: ATCC 6258, 20 h
Outline: (§2)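 Broth MIC. Cells inoculated at 10⁵ cfu/mL in growth medium with 2-fold serial dilutions of compound. Incubated 20 h at 37 °C. MIC taken as minimum inhibitory concentration. For line 2 the medium held 50% mouse serum.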

Aspergillus fumigatus [1] = assay: Antifungal activity against Aspergillus fumigatus MF5568 after 20 hrs; format: functional; conditions: MF5568, 20 h; outline: as §1
Aspergillus fumigatus [2] = assay: Antifungal activity against Aspergillus fumigatus MF5568 in presence of 50% human serum after 20 hrs; format: functional; conditions: MF5568, 20 h; outline: as §1
[3] = system: Trichophyton mentagrophytes; assay: Antifungal activity against Trichophyton mentagrophytes MF7004 after 20 hrs; format: functional; conditions: MF7004, 20 h; outline: as §1
Staphylococcus aureus = assay: […] activity against Staphylococcus aureus MB2865; format: functional
Candida albicans [4] = assay: Antifungal activity against Candida albicans MY1055 infected in DBA/2 mouse assessed as mouse mortality at 100 mg/kg, ip twice daily measured after 4 days postinfection; format: functional; conditions: route intraperitoneal
Outline: (§3)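 Mice infected iv via lateral tail vein with C. albicans MY1055 at 2.51 × 10⁴ cfu/mouse. Five DBA/2 mice per group, dosed ip twice daily; compound formulated in 5% DMSO in sterile distilled water. Mortality and general health observed for 4 days after challenge.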

Candida albicans [5] = assay: Antifungal activity against Candida albicans MY1055 infected in DBA/2 mouse assessed as mouse mortality at 50 mg/kg, ip twice daily measured after 4 days postinfection; format: functional; conditions: route intraperitoneal; outline: as §3
Candida albicans [6] = assay: Antifungal activity against Candida albicans MY1055 infected in DBA/2 mouse assessed as reduction in fugal CFU treated mouse twice daily measured after 4 days postinfection; format: functional, organism-based
Outline: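 DBA/2 mice (5 per group) were infected iv via lateral tail vein with 2.51 × 10⁴ cfu/mouse. They were dosed ip twice daily at 100 or 50 mg/kg in 5% DMSO/sterile water. On day 4, kidneys were homogenized in saline, diluted 10-fold serially, plated on SDA and incubated at 35 °C for 30–48 h. Cfu/g kidney were compared with sham-treated controls by paired two-tailed t-test.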

Nakaseomyces glabratus = assay: Antifungal activity against Candida glabrata MY1381 after 20 hrs; format: functional; conditions: MY1381, 20 h; outline: as §2
Candida parapsilosis = assay: Antifungal activity against Candida parapsilosis ATCC 22019 after 20 hrs; format: functional; conditions: Lodderomyces parapsilosis, ATCC 22019, 20 h; outline: as §2
Candida albicans [7] = assay: Antifungal activity against Candida albicans MY1055 after 20 hrs; format: functional; conditions: MY1055, 20 h; outline: as §2
Candida albicans [8] = assay: Antifungal activity against Candida albicans MY1055 in presence of 50% mouse serum after 20 hrs; format: functional; conditions: MY1055, 20 h; outline: as §2

SMILES	MIC (Clavispora lusitaniae) [µg/mL]	MIC (Pichia kudriavzevii) [µg/mL]	MIC (Aspergillus fumigatus [1]) [µg/mL]	MIC (Aspergillus fumigatus [2]) [µg/mL]	MIC [3] [µg/mL]	MIC (Staphylococcus aureus) [µg/mL]	Activity (Candida albicans [4]) [%]	Activity (Candida albicans [5]) [%]	Activity (Candida albicans [6])	MIC (Nakaseomyces glabratus) [µg/mL]	MIC (Candida parapsilosis) [µg/mL]	MIC (Candida albicans [7]) [µg/mL]	MIC (Candida albicans [8]) [µg/mL]
CC(CCCCCCCCC(=O)CCCCCCCCCC(O)CO[C@@H]1O[C@H](CO)[C@@H](O)[C@H](O)[C@@H]1O)C(=O)C1=C(O)C(Cc2ccc(O)cc2)NC1=O (stereo partly drawn) [VIRGINEONE]	4 (≈ 5.33 µM)	16 (≈ 21.3 µM)	8 (≈ 10.7 µM)	> 32	8 (≈ 10.7 µM)	16 (≈ 21.3 µM)	100	40	inactive	8 (≈ 10.7 µM)	8 (≈ 10.7 µM)	8 (≈ 10.7 µM)	> 32
CC[C@H](C)C[C@H](C)CCCCCCCCC(=O)N[C@H]1C[C@@H](O)[C@@H](NCCN)NC(=O)[C@@H]2[C@@H](O)CCN2C(=O)[C@H]([C@H](O)CCN)NC(=O)[C@H]([C@H](O)[C@@H](O)c2ccc(O)cc2)NC(=O)[C@@H]2C[C@@H](O)CN2C(=O)[C@H]([C@@H](C)O)NC1=O [CASPOFUNGIN]	< 0.03	1 (≈ 0.915 µM)	32 (≈ 29.3 µM)	32	32 (≈ 29.3 µM)	> 32	–	–	–	0.25 (≈ 0.229 µM)	0.5 (≈ 0.457 µM)	0.5 (≈ 0.457 µM)	0.25
